Legend:
[1] = Cytotoxicity against human Raji cells assessed as cell viability at 32 nmol after 48 hrs by trypan blue staining; format: cell-based; conditions: read-out: Activity
Outline: (§1)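 Raji cells grown to 106 cells/mL, pelleted and resuspended in RPMI 1640 with 10% FCS plus 4 mM n-butyric acid and 32 pmol TPA (20 ng/mL in DMSO), with test compound in DMSO (32, 16, 3.2 or 0.32 nmol; 1000–10 mol ratio/TPA). Viability counted after 48 h at 37 °C by hemocytometer with Trypan Blue; at least 60% survival required.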

[2] = Inhibition of TPA-induced EBV-early antigen activation in human Raji cells assessed as early antigen activation after 48 hrs relative to control; format: cell-based, human gammaherpesvirus 4
Outline: (§2)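 Raji cells at 10^6 cells/mL are harvested and induced in RPMI 1640/10% FCS with 4 mM n-butyric acid and 32 pmol TPA (20 ng/mL). Compound is added in DMSO at 32, 16, 3.2 or 0.32 nmol (mol ratio to TPA). After 48 h at 37 °C, EA-positive cells are counted blind (≥500 cells) as % versus TPA-only control ± SD. IC50 is the mol ratio to TPA giving 50% inhibition.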

[3] = Cytotoxicity against human Raji cells assessed as cell viability at 0.32 nmol after 48 hrs by trypan blue staining; format: cell-based; conditions: read-out: Activity; outline: as §1
[4] = Cytotoxicity against human Raji cells assessed as cell viability at 3.2 nmol after 48 hrs by trypan blue staining; format: cell-based; conditions: read-out: Activity; outline: as §1
[5] = tested on: Raji; test: Inhibition of TPA-induced EBV-early antigen activation in human Raji cells assessed as early antigen activation at 0.32 nmol after 48 hrs relative to control; format: cell-based; parameters: scale not given: the % may be the effect or the level left; conditions: human gammaherpesvirus 4; outline: as §2
[6] = Cytotoxicity against human Raji cells assessed as cell viability at 16 nmol after 48 hrs by trypan blue staining; format: cell-based; conditions: read-out: Activity; outline: as §1
[7] = tested on: Raji; test: Inhibition of TPA-induced EBV-early antigen activation in human Raji cells assessed as early antigen activation at 32 nmol after 48 hrs relative to control; format: cell-based; parameters: scale not given: the % may be the effect or the level left; conditions: human gammaherpesvirus 4; outline: as §2
[8] = tested on: Raji; test: Inhibition of TPA-induced EBV-early antigen activation in human Raji cells assessed as early antigen activation at 3.2 nmol after 48 hrs relative to control; format: cell-based; parameters: scale not given: the % may be the effect or the level left; conditions: human gammaherpesvirus 4; outline: as §2
[9] = tested on: Raji; test: Inhibition of TPA-induced EBV-early antigen activation in human Raji cells assessed as early antigen activation at 16 nmol after 48 hrs relative to control; format: cell-based; parameters: scale not given: the % may be the effect or the level left; conditions: human gammaherpesvirus 4; outline: as §2

| Structure (SMILES) | IC50 [2] | viability at 48 h, 32 nmol [1] | viability at 48 h, 0.32 nmol [3] | viability at 48 h, 3.2 nmol [4] | Activity [5] | viability at 48 h, 16 nmol [6] | Activity [7] | Activity [8] | Activity [9] |
| --- | --- | --- | --- | --- | --- | --- | --- | --- | --- |
| CCCc1cc(=O)oc2c(C(=O)C(C)CC)c(O)c(CC=C(C)C)c(O)c12 (stereo not given) | 170 molar ratio | 60% | > 80% | > 80% | 84.2% | > 80% | 0% | 50.6% | 13.7% |
| CC1=C(/C=C/C(C)=C/C=C/C(C)=C/C=C/C=C(C)/C=C/C=C(C)/C=C/C2=C(C)CCCC2(C)C)C(C)(C)CCC1 [BETA CAROTENE] | 400 molar ratio | – | – | – | 100% | – | 9.1% | – | – |
| CCCc1cc(=O)oc2c(C(=O)c3ccccc3)c(O)c3c(c12)OC(C)(C)C=C3 [BRASIMARIN A] | 349 molar ratio | 70% | > 80% | > 80% | 93.8% | > 80% | 0% | 72.1% | 33.3% |
| CC(C)=CCc1c2c(c3oc(=O)cc(-c4ccccc4)c3c1O)C(=O)[C@H](C)[C@@H](C)O2 [BRASIMARIN C] | 348 molar ratio | 70% | > 80% | > 80% | 93.8% | > 80% | 0% | 70.2% | 33.3% |
| CCCc1cc(=O)oc2c3c(c4c(c12)OC(C)(C)C=C4)O[C@H](C)[C@@H](C)[C@@H]3O [CALANOLIDE A] | 290 molar ratio | 60% | > 80% | > 80% | 92.5% | > 80% | 0% | 66.6% | 27.7% |
| CCCc1cc(=O)oc2c3c(c4c(c12)OC(C)(C)C=C4)O[C@H](C)[C@H](C)[C@@H]3O [CALANOLIDE C] | 351 molar ratio | 70% | > 80% | > 80% | 94.3% | > 80% | 0% | 74% | 35.1% |

The next lines start with results.

| IC50 [2] | Structure (SMILES) | viability at 48 h, 32 nmol [1] | viability at 48 h, 0.32 nmol [3] | viability at 48 h, 3.2 nmol [4] | Activity [5] | viability at 48 h, 16 nmol [6] | Activity [7] | Activity [8] | Activity [9] |
| --- | --- | --- | --- | --- | --- | --- | --- | --- | --- |
| 268 molar ratio | C/C=C(\C)C(=O)c1c(OC)c2c(c3c(CCC)cc(=O)oc13)OC(C)(C)C=C2 | 60% | > 80% | > 80% | 90.8% | > 80% | 0% | 62.5% | 19.5% |
| 342 molar ratio | CCC(C)C(=O)c1c(O)c2c(c3c(-c4ccccc4)cc(=O)oc13)OC(C(C)(C)O)C2 (stereo not given) [BRASIMARIN B] | 70% | > 80% | > 80% | 92.5% | > 80% | 0% | 71.6% | 32.6% |
| 347 molar ratio | CC1(C)C=Cc2c(O)c(C(=O)c3ccccc3)c3oc(=O)cc(-c4ccccc4)c3c2O1 [CALANONE] | 70% | > 80% | > 80% | 93.3% | > 80% | 0% | 73.1% | 32.3% |

— ChEMBL document CHEMBL1150675, “Chemical constituents of Calophyllum brasiliense. 2. Structure of three new coumarins and cancer chemopreventive activity of 4-substituted coumarins” (J Nat Prod, 2003)
